The values below come from article PMC6430714 (Journal of the American Chemical Society, 2018).

In brackets after ≈: the same amount, converted by molar mass.

Assay [1] concerns S. aureus biofilms (MSSA and two MRSA strains). Put plainly: MBEC, summarised over the S. aureus strains. In kind it is cell-based, Staphylococcus aureus. The note with it: TSB; range as stated in text (Table 1, Table SI-1).
The subject of assay [2] is MRSA USA400 MW2 biofilms. Put plainly: Confocal microscopy of biofilms, SYTO 9/PI live/dead staining. In kind it is cell-based, Staphylococcus aureus. The note with it: 80 μM, 5 h treatment in TSB, 48 h biofilms, SYTO 9/PI fluorescence. The gist of the method: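 USA400 MW2 grown in TSB with shaking at 37 °C to stationary phase, then adjusted in TSB to 1 × 10^7 CFU/mL. Eight-well chambered coverglass coated with 50 μg/mL fibronectin for 30 min at room temperature and PBS-washed twice. Biofilms grown statically, humidified, 37 °C, 48 h, then PBS-washed twice. Stained with SYTO 9 (all cells) and PI (dead cells) in TSB; 10× compound solution added.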

Assay [3] deals with MRSA (USA400 MW2). Put plainly: Minimum inhibitory concentration, broth microdilution. In kind it is cell-based. The note with it: Staphylococcus aureus.
Assay [4] relates to MRSA (USA300 LAC). Described as above. In kind it is cell-based. The note with it: Staphylococcus aureus.
Assay [5] relates to S. aureus strain 29213. Put plainly: Resistance evolution experiment. In kind it is cell-based, Staphylococcus aureus. The conditions noted are these: 14 day period, strain 29213, daily passage from 1/2 MIC well. In outline: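 An MIC assay on strain 29213 was repeated daily for 14 days, each incubated 24 h at 37 °C. Colonies from TSA were suspended in PBS to OD600 0.1 and diluted 1:100 in Mueller–Hinton broth. Inoculum was added to 2-fold serial dilutions of test compound in MHB. MIC was the lowest concentration with no growth by OD600.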

In assay [6] the test system is MRSA USA300 LAC biofilms. Put plainly: Murine skin wound excisional biofilm model. In kind it is in vivo, C57BL/6 mice. The note with it: topical 0.05%, 5 h; not statistically significant.
For assay [7], the system named is MSSA (29213). Put plainly: Minimum inhibitory concentration, broth microdilution. In kind it is cell-based. The conditions noted are these: Staphylococcus aureus.

Turning to `CN[C@H](CC(C)C)C(=O)N[C@H]1C(=O)N[C@@H](CC(N)=O)C(=O)N[C@H]2C(=O)N[C@H]3C(=O)N[C@H](C(=O)N[C@H](C(=O)O)c4cc(O)cc(O)c4-c4cc3ccc4O)[C@H](O[C@H]3C[C@](C)(N)[C@@H](O)[C@H](C)O3)c3ccc(c(Cl)c3)Oc3cc2cc(c3O[C@@H]2O[C@H](CO)[C@@H](O)[C@H](O)[C@H]2O[C@H]2C[C@](C)(NCc3ccc(-c4ccc(Cl)cc4)cc3)[C@@H](O)[C@H](C)O2)Oc2ccc(cc2Cl)[C@H]1O` [Oritavancin], the “MBEC range over the S. aureus strains” value in assay [1] was 12 to 32 µM.

The compound `CN[C@H](CC(C)C)C(=O)N[C@H]1C(=O)N[C@@H](CC(N)=O)C(=O)N[C@H]2C(=O)N[C@H]3C(=O)N[C@H](C(=O)N[C@H](C(=O)O)c4cc(O)cc(O)c4-c4cc3ccc4O)[C@H](O)c3ccc(c(Cl)c3)Oc3cc2cc(c3O[C@@H]2O[C@H](CO)[C@@H](O)[C@H](O)[C@H]2O[C@H]2C[C@](C)(N)[C@H](O)[C@H](C)O2)Oc2ccc(cc2Cl)[C@H]1O` [V, vancomycin] had a viable biofilm bacteria in assay [2] of 65%. Moreover, the minimal inhibitory concentration (MIC) in assay [3], in assay [4] and in assay [7] was 0.5 µM (≈ 0.725 µg/mL) each time. For the same compound, the “fold increase in MIC over serial passage” value in assay [5] turned out to be 4 fold. Further, the “fold reduction in median CFU/wound compared to untreated mice” value in assay [6] is listed as 6 fold.

On to `CN[C@H]1C(=O)N[C@@H]2Cc3ccc(cc3)Oc3cc4cc(c3O[C@@H]3O[C@H](C(=O)O)[C@@H](O)[C@H](O)[C@H]3NC(=O)CCCCCCCCC(C)C)Oc3ccc(cc3Cl)[C@@H](O)[C@@H]3NC(=O)[C@H](NC(=O)[C@@H]4NC(=O)[C@@H](NC2=O)c2cc(cc(O)c2Cl)Oc2cc1ccc2O)c1ccc(O)c(c1)-c1c(O[C@H]2O[C@H](CO)[C@@H](O)[C@H](O)[C@@H]2O)cc(O)cc1[C@@H](C(=O)NCCCN(C)C)NC3=O` [dalbavancin], for which the “MBEC range over the S. aureus strains” value in assay [1] lay within 8 to 20 µM.
